Experimental data taken from ChEMBL document CHEMBL1156219, “Discovery of novel N-acylsulfonamide analogs as potent and selective EP3 receptor antagonists” (Bioorg Med Chem Lett, 2010).

Tests used:
[1] = molecular target: T1, Prostaglandin E2 receptor EP3 subtype (Mus musculus, UniProt P30557); test: Displacement of [3H]PGE2 from mouse EP3 receptor expressed in CHO cells after 60 mins by scintillation counter; format: cell-based
T1 sequence (P30557 whole entry): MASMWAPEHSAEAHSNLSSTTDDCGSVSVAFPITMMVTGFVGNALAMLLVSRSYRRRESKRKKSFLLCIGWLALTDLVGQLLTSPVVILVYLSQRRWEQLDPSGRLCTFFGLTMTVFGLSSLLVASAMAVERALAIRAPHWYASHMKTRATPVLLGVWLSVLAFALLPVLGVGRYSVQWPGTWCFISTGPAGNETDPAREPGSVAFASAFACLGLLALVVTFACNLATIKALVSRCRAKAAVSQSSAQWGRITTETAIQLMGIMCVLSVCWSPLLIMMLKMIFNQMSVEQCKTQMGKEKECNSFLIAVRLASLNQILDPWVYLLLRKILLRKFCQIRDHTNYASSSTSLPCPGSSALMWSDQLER

[2] = tested on: Rattus norvegicus; test: Inhibition of PGE2-induced uterine contraction in pregnant rat at 1 mg/kg, id; format: functional; settings: route intraduodenal
Method in brief: (§1)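 Pregnant rats received test agent intraduodenally (0.3 or 1 mg/kg tested). Uterine contraction was induced with PGE2 and suppression scored as % inhibition. Each value is the mean of two experiments.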

[3] = molecular target: T2, Prostaglandin E2 receptor EP1 subtype (Mus musculus, UniProt P35375); test: Displacement of [3H]PGE2 from mouse EP1 receptor expressed in CHO cells after 60 mins by scintillation counter; format: cell-based
T2 sequence (P35375 whole entry): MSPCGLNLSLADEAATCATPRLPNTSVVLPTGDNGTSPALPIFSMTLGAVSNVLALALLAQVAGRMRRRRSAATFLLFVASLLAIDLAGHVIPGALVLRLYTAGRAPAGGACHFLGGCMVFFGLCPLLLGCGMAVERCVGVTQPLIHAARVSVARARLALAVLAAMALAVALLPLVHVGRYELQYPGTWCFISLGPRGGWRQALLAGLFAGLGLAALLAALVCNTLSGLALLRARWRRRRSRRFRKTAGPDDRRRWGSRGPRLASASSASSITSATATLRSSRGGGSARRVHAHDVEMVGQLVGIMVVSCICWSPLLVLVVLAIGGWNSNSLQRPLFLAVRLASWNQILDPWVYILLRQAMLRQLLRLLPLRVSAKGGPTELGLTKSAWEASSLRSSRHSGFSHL

[4] = molecular target: T1, Prostaglandin E2 receptor EP3 subtype; test: Antagonist activity at mouse EP3 receptor expressed in CHO cells assessed as inhibition of PGE2-induced increase in intracellular calcium level after 1 hr by FDSS in presence of 1% bovine serum albumin; format: functional, cell-based
[5] = molecular target: Prostaglandin E2 receptor EP4 subtype (Mus musculus, UniProt P32240); test: Displacement of [3H]PGE2 from mouse EP4 receptor expressed in CHO cells after 60 mins by scintillation counter; format: cell-based
Chain of Prostaglandin E2 receptor EP4 subtype (P32240 whole entry): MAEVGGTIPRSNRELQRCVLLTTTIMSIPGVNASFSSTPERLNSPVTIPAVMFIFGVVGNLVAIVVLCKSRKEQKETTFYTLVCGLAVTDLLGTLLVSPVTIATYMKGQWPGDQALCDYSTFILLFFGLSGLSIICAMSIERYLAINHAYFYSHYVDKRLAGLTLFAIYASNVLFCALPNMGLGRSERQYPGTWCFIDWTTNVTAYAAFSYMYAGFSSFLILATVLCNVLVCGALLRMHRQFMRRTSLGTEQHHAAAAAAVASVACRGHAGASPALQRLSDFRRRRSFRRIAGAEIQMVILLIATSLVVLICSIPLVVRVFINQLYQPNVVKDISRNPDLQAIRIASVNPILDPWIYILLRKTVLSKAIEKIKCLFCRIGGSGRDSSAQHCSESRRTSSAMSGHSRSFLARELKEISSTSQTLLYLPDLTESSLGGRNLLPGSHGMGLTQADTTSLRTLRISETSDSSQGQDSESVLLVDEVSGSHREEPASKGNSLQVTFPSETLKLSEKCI

[6] = molecular target: Prostaglandin E2 receptor EP2 subtype (Mus musculus, UniProt Q62053); test: Displacement of [3H]PGE2 from mouse EP2 receptor expressed in CHO cells after 60 mins by scintillation counter; format: cell-based
Chain of Prostaglandin E2 receptor EP2 subtype (Q62053 whole entry): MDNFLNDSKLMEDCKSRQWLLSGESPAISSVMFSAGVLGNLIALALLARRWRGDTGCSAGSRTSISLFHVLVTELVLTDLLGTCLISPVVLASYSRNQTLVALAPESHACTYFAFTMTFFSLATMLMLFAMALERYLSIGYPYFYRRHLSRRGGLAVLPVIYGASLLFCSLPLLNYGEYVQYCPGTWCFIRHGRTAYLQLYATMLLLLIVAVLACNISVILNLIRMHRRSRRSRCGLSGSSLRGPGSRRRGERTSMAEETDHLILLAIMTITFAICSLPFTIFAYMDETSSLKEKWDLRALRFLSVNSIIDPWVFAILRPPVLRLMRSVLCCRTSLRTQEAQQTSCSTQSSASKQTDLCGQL

[7] = tested on: Rattus norvegicus; test: Inhibition of PGE2-induced uterine contraction in pregnant rat at 3 mg/kg, po after 4 hrs; format: functional
[8] = tested on: Rattus norvegicus; test: Inhibition of PGE2-induced uterine contraction in pregnant rat at 0.3 mg/kg, id; format: functional; settings: route intraduodenal; method in brief: as §1
[9] = tested on: Rattus norvegicus; test: Inhibition of PGE2-induced uterine contraction in id dosed pregnant rat; format: functional, organism-based; method in brief: as §1

Ki [1] [nM]	Ki [3] [nM]	IC50 [4] [nM]	Ki [5] [nM]	Ki [6] [nM]	Compound	inhibition in vivo at 1 mg/kg [2] [%]	inhibition in vivo at 3 mg/kg [7] [%]	inhibition in vivo at 0.3 mg/kg [8] [%]	inhibition [9]
21	–	–	–	–	O=C(O)CCc1ccc(Cn2cccn2)cc1OCCc1ccc2ccccc2c1	–	–	–	–
1.2	5000	47	> 10000	> 10000	O=C(CCc1ccc(CN2CCOCC2)cc1OCCc1ccc2ccccc2c1)NS(=O)(=O)c1ccc(F)c(F)c1	35	–	–	–
0.51	> 10000	24	2300	> 10000	N#Cc1cccc(OCc2ccc(CCC(=O)NS(=O)(=O)c3ccc(F)c(F)c3)c(OCCc3ccc4ccccc4c3)c2)c1	92	66	50	–
0.16	1700	0.4	710	> 10000	O=C(CCc1ccc(COc2cccnc2)cc1OCCc1ccc2ccccc2c1)NS(=O)(=O)c1ccc(F)c(F)c1	71	–	44	–
0.22	–	5.5	–	–	O=C(CCc1ccc(Cn2cccn2)cc1OCCc1ccc2ccccc2c1)NS(=O)(=O)c1ccc(F)c(Cl)c1	–	–	–	–
0.58	–	88	–	–	Cc1ccc(S(=O)(=O)NC(=O)CCc2ccc(Cn3cccn3)cc2OCCc2ccc3ccccc3c2)o1	–	–	–	–
0.27	2800	51	> 10000	> 10000	O=C(CCc1ccc(Cn2cccn2)cc1OCCOc1ccccc1)NS(=O)(=O)c1ccc(F)c(F)c1	28	–	–	–
–	–	–	–	–	Cc1cn(Cc2ccc(Cl)cc2Cl)c2c(/C=C/C(=O)NS(=O)(=O)c3cc(Cl)c(Cl)s3)cc(F)cc12	–	70	–	–
0.5	–	140	–	–	O=C(CCc1ccc(Cn2cccn2)cc1OCCc1ccc2ccccc2c1)NS(=O)(=O)c1ccccc1	–	–	–	–
0.086	2100	1.2	2400	> 10000	O=C(CCc1ccc(Cn2cccn2)cc1OCCc1ccc2ccccc2c1)NS(=O)(=O)c1ccc(F)c(F)c1	76	–	43	Dose-dependent effect
0.065	–	18	–	–	N#Cc1cccc(S(=O)(=O)NC(=O)CCc2ccc(Cn3cccn3)cc2OCCc2ccc3ccccc3c2)c1	–	–	–	–
0.35	–	110	–	–	Cc1csc(S(=O)(=O)NC(=O)CCc2ccc(Cn3cccn3)cc2OCCc2ccc3ccccc3c2)n1	–	–	–	–
0.45	–	7.8	–	–	O=C(CCc1ccc(Cn2cccn2)cc1OCCc1ccc2ccccc2c1)NS(=O)(=O)c1ccc(Cl)c(Cl)c1	–	–	–	–
0.43	–	10	–	–	Cc1ccc(S(=O)(=O)NC(=O)CCc2ccc(Cn3cccn3)cc2OCCc2ccc3ccccc3c2)cc1Cl	–	–	–	–
22	–	> 10000	–	–	CS(=O)(=O)NC(=O)CCc1ccc(Cn2cccn2)cc1OCCc1ccc2ccccc2c1	–	–	–	–
15	–	820	–	–	O=C(NCc1ccc(Cn2cccn2)cc1OCCc1ccc2ccccc2c1)NS(=O)(=O)c1ccccc1	–	–	–	–
1.6	–	190	–	–	O=C(CCc1ccc(Cn2cccn2)cc1OCCc1ccc2ccccc2c1)NS(=O)(=O)c1ccccn1	–	–	–	–
0.12	260	3.8	3500	> 10000	CN(CCOc1cc(Cn2cccn2)ccc1CCC(=O)NS(=O)(=O)c1ccc(F)c(F)c1)c1ccccc1	50	–	–	–
1	–	150	–	–	O=C(CCc1ccc(Cn2cccn2)cc1OCCc1ccc2ccccc2c1)NS(=O)(=O)c1cccnc1	–	–	–	–
140	–	> 10000	–	–	O=C(NS(=O)(=O)CCc1ccc(Cn2cccn2)cc1OCCc1ccc2ccccc2c1)c1ccccc1	–	–	–	–
0.2	1300	59	2500	> 10000	O=C(CCc1ccc(Cn2cccn2)cc1OCCc1ccccc1)NS(=O)(=O)c1ccc(F)c(F)c1	51	–	29	–
0.54	560	6.4	3700	> 10000	O=C(CCc1ccc(Cn2cccn2)cc1OCCc1cccc(N2CCOCC2)c1)NS(=O)(=O)c1ccc(F)c(F)c1	33	–	–	–
8.2	> 10000	24	> 10000	> 10000	CN(C)Cc1ccc(CCC(=O)NS(=O)(=O)c2ccc(F)c(F)c2)c(OCCc2ccc3ccccc3c2)c1	32	–	–	–
